Data from ChEMBL document CHEMBL1129253, “Synthesis and pharmacological activity of triazole derivatives inhibiting eosinophilia” (1996).

Each compound was assayed on Rattus norvegicus (assay: Inhibitory activity against eosinophilia when administered intraperitoneally in rats). Conditions: ip, read-out: ID50 (the source's name).
C/N=C(\S)n1nc(-c2ccc(Cl)cc2)nc1N showed an ED50 of 0.07 mg/kg.

What follows are compounds tested on Rattus norvegicus (assay: Tested for sephadex-induced lung Eosinophilia inhibition at 30 mg/kg in rat). Conditions: not given.
Format: functional
Outline: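 Male Wistar rats (5/group) received 1 mL Sephadex G-200 (0.5 mg/mL in saline, boiled 5 h) by tail vein on days 0, 3 and 5. Drug or vehicle was given ip 10 min before each injection. On day 7, lungs were lavaged three times with heparinized PBS at 37 °C. Eosinophils and total cells were counted in Hinkelman reagent. % inhibition compares group-mean eosinophil/total ratios with vehicle.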
Nc1ncnn1/C(S)=N/CCCCCO gave an inhibition in vivo at 30 mg/kg of -17%.
For CCC/N=C(\S)n1ncnc1N, the inhibition in vivo at 30 mg/kg was 93%.
In the case of CCCCCC/N=C(\S)n1ncnc1N, the inhibition in vivo at 30 mg/kg is reported as -1%.
In the case of C/N=C(\S)n1nc(-c2ccc(Cl)cc2)nc1N, the inhibition in vivo at 30 mg/kg is reported as 88%.
With C/N=C(\S)c1ncccc1N the inhibition in vivo at 30 mg/kg was 9%.
Compound C/N=C(\S)c1c[nH]nc1N has an inhibition in vivo at 30 mg/kg of -22%.
C/N=C(\S)n1ncnc1N gave an inhibition in vivo at 30 mg/kg of 93%.
CNC(=S)n1nc(SC)nc1N was tested, and the inhibition in vivo at 30 mg/kg was 54%.
Compound C/N=C(\S)n1nnnc1N has an inhibition in vivo at 30 mg/kg of 53%.
CCOC(=O)C(=O)Nc1ccc(-c2nc(N)n(/C(S)=N/C)n2)cc1 showed an inhibition in vivo at 30 mg/kg of 49%.
C/N=C(\S)n1cnc(N)n1 was tested, and the inhibition in vivo at 30 mg/kg was 25%.
For Nc1ncnn1/C(S)=N/Cc1ccccc1, the inhibition in vivo at 30 mg/kg was 40%.
Work on Nc1ncnn1/C(S)=N/C1CCCCC1 yielded an inhibition in vivo at 30 mg/kg of 31%.
With CSC(=S)n1ncnc1N the inhibition in vivo at 30 mg/kg was 36%.
CNC(=S)n1nc(-c2ccc(OC)cc2)nc1N was tested, and the inhibition in vivo at 30 mg/kg was 70%.
With S=C(NC1CCCCC1)n1cncn1 the inhibition in vivo at 30 mg/kg was 0%.
C/N=C(\S)c1cccnc1N gave an inhibition in vivo at 30 mg/kg of 27%.
Work on C/N=C(\S)Nc1ccc(-c2nc(N)n(/C(S)=N/C)n2)cc1 yielded an inhibition in vivo at 30 mg/kg of 31%.
CN(C)C(=S)n1ncnc1N showed an inhibition in vivo at 30 mg/kg of 34%.
For CCOCCC/N=C(\S)n1ncnc1N, the inhibition in vivo at 30 mg/kg was 1%.
C/N=C(\S)n1nc(-c2ccc(C)cc2)nc1N gave an inhibition in vivo at 30 mg/kg of 65%.
C/N=C(\S)n1nc(C)nc1N showed an inhibition in vivo at 30 mg/kg of 13%.
Compound CCCC/N=C(\S)n1ncnc1N has an inhibition in vivo at 30 mg/kg of 21%.
Work on C/N=C(\S)c1[nH]cnc1N yielded an inhibition in vivo at 30 mg/kg of 5%.
C/N=C(\S)n1nc(N)nc1N was tested, and the inhibition in vivo at 30 mg/kg was 53%.
In the case of C/N=C(\S)n1nccc1N, the inhibition in vivo at 30 mg/kg is reported as 27%.
C/N=C(\S)c1sccc1N was tested, and the inhibition in vivo at 30 mg/kg was 4%.
CNC(=S)n1ncnc1NC gave an inhibition in vivo at 30 mg/kg of -1%.
For C/N=C(\S)c1nccnc1N, the inhibition in vivo at 30 mg/kg was 27%.
Compound CNC(=O)n1ncnc1N has an inhibition in vivo at 30 mg/kg of 40%.
C/N=C(\S)n1nc(-c2ccc(C#N)cc2)nc1N was tested, and the inhibition in vivo at 30 mg/kg was 87%.
C/N=C(\S)c1ccccc1N was tested, and the inhibition in vivo at 30 mg/kg was 47%.
With Nc1ncnn1/C(S)=N/c1ccccc1 the inhibition in vivo at 30 mg/kg was -7%.
For CS(=O)(=O)n1ncnc1N, the inhibition in vivo at 30 mg/kg was -40%.
For C/N=C(\S)n1nc(-c2ccccc2)nc1N, the inhibition in vivo at 30 mg/kg was 54%.

These compounds were tested on Rattus norvegicus (assay: Inhibitory activity against eosinophilia when administered orally in rats). Conditions: po, read-out: ID50 (the source's name).
C/N=C(\S)n1nc(-c2ccc(Cl)cc2)nc1N gave an ED50 of 0.3 mg/kg.
